In article PMC9907348 (Molecular Pharmaceutics, 2023):

Experiment: Intravital two-photon microscopy of renal disposition
Type: in vivo, Munich Wistar Frömter rats
Settings: rat; for course of subapical brush border fluorescence / vascular fluorescence after infusion: single iv bolus ∼300 μg/kg; for course of subapical brush border fluorescence: infusion movie ∼2 min 10 s to 300 s
Outline: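 Munich Wistar Frömter rats (9–12 weeks), fed ad libitum, with temperature monitored. Outer-cortex glomeruli with visible S1 proximal tubule openings were marked before a bolus of TAMRA- or TAMRA/QSY7-labelled peptide via an indwelling jugular line. 40 kDa FITC-dextran outlined the brush border. Two-photon excitation was at 800 nm (2.0% transmissivity), imaging for ~60 min. Fluorescence was measured over capillary-loop and subapical brush border regions.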

[1] = iv, intravital two-photon microscopy
[2] = intravital two-photon microscopy
[3] = iv, postinjection, 40 kDa FITC-dextran given just before

Substance	glomerular filtration [1]	proximal tubule (PTEC) binding and endocytosis [1]	course of subapical brush border fluorescence	vascular fluorescence after infusion [2]	time at which fluorescence was detected within apical vesicular arrangements [3]	time at which fluorescence within apical vesicular arrangements became marked [3]
5-TAMRA exenatide [TAMRA-Ex]	rapid glomerular filtration	rapid and extensive proximal tubule binding and endocytosis	rapid appearance	immediate and pronounced detection of fluorescence	–	–
5-TAMRA-QSY7 exenatide [FRET-Ex]	–	–	protracted linear increase	virtually undetectable	≤ 80 s	≤ 200 s
